Assay outcomes: PubChem, Broad Institute
Hits are enriched below; roughly 4% of the tested compounds scored in any of these assays.
E-sel inducer – induces E-selectin expression in human endothelial cells. activation, % at 7.58 µM. hit rate 0.37% among 260,000. HUVEC E-selectin immunofluorescence imaging; normalized: neutral wells 0, TNF-alpha wells 100;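 active = mean E-selectin-positive cell signal at least 10% of the positive control, reached in at least 60% of replicates, without over 20% cell loss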
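Read-out basis: % PE-positive cells; Test system: HUVEC primary endothelial cells; Technique: immunofluorescence imaging; Dosing: single-point compound dose.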
C2C12 statin – suppressors of simvastatin-induced myotoxicity in C2C12 myotubes; ATP luminescence, 48 h; scaled: DMSO 0, geranylgeraniol control 100; rescue of ATP level, % at 7.49 µM; hit rate 0.78% among 330,000; AID 602340;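 active = mean ATP rescue above about 67%, or every replicate alone reaching that limit, limit read from the data, passing the limit was not always enough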;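 also: myotubes were challenged with 10 µM simvastatin during compound exposure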
SIRT5 inh – blocks human SIRT5 desuccinylation of peptide; AID 652115; Q9NXA8; hit rate 1.1% among 330,000; Purified SirT5, succinyl-peptide AMC, trypsin-coupled fluorescence; inhibition, % at 15 µM; in the data active = inhibition above about 15%
Target sequence (Q9NXA8 whole entry, looked up): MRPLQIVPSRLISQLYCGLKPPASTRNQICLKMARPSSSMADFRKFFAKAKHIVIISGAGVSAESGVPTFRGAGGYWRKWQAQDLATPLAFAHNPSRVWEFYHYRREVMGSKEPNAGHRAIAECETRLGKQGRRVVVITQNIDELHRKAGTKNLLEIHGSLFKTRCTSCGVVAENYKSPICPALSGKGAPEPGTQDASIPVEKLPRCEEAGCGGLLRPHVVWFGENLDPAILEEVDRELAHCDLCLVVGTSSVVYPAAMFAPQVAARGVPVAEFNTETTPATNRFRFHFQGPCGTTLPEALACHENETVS
FGF22 binding – binders of recombinant human FGF22 by thermal shift; Q9HCT0; SYPRO orange fluorescence; percent of sucrose octasulfate shift, DMSO zero; activity (Tm shift, normalised), % at 9.99 µM; hit rate 1.5% among 340,000;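 active = mean Tm shift, scaled 0 neutral to 100 positive control, at about 1.3% or above, every replicate too, limit read from the data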
Target sequence (Q9HCT0 whole entry, looked up): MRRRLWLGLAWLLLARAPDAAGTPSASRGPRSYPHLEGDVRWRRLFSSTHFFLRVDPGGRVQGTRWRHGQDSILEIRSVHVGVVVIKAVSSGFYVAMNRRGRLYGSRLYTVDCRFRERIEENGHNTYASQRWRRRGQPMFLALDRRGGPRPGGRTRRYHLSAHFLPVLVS
FN deposition inh – fibronectin deposition inhibition | hit rate 0.086% among 350,000 | inhibition, % at 12.6 µM | AH1F fibroblasts, Alexa488-fibronectin deposition fluorescence, overnight;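 active = mean inhibition across replicates of 30% or more, regardless of how many single replicates reach that level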;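 also: positive control wells lacked labelled fibronectin entirely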
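Material: AH1F fibroblasts assembling fluorescent fibronectin matrix; amount: 10000 AH1F cells/well; medium: DMEM, 2% serum; reagent: Alexa488-fibronectin, 24 nM final in well; dosing: single compound dose, delivered by pin transfer; incubation: 1 h adhesion, overnight exposure; detection: fluorescence after three HBSS washes, excitation 485 nm, emission 525 nm; measure: fibronectin deposition inhibition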
rRNA inh HTS – selective bacterial rRNA inhibition in E. coli | E. coli WT GFP vs humanized-ribosome RFP mutants, fluorescence, 24 h; stronger effect = lower value; DMSO median 0, no signal -100 | GFP signal change (wild-type ribosome), % (no concentration beside the values) | hit rate 1.6% among 350,000 | AID 720706;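 active = significant combined selectivity score with lowered wild-type GFP, culture density cut under 30%, mutant RFP and density less affected; inactive = any of these conditions unmet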
* marks the source's active call; other numbers are inactive results; i = inactive; ? = inconclusive; nt = no result shown.

SMILES	E-sel inducer	C2C12 statin	SIRT5 inh	FGF22 binding	FN deposition inh	rRNA inh HTS
Nn1c(=S)[nH]c2sc3c(c2c1=O)CCCC3	nt	nt	1	0	-1	-21*
O=C(Cn1c(=O)n(Cc2ccco2)c(=O)c2c3c(sc21)CCCCC3)Nc1ccccc1	nt	24	nt	nt	-15	nt
CC=Cc1ccc2n(c1=O)C[C@@H]1[C@@H](CO)[C@H](C(=O)NCC3CC3)[C@H]2N1Cc1ccccc1 (mixture of isomers)	0	13	-4	0	nt	0
COc1ccccc1-c1cnc2c(c1)C(=O)N([C@@H](C)CO)C[C@H](C)[C@@H](CN(C)CC1CCOCC1)O2	0	-2	nt	nt	nt	4
CCc1nc(SCC(=O)Nc2nc3c(s2)CCCC3)c2ccccc2n1	nt	13	nt	nt	nt	nt
O=C(COC(=O)C1CCC(=O)N1)Nc1ccc(Oc2ccccc2)cc1 (stereo not given)	nt	3	nt	1	-5	-9
O=C(COC(=O)/C=C/c1cccs1)Nc1ccccc1Cl	nt	nt	-1	43*	-2	5
Cc1noc(C)c1CSc1nc2sc(C)c(C)c2c(=O)n1C1CCCC1	nt	-7	35*	nt	7	5
COc1ccc(S(=O)(=O)Nc2ccc3c(c2)C(=O)N([C@H](C)CO)C[C@@H](C)[C@@H](CN(C)Cc2ccc(C(F)(F)F)cc2)OCCCC[C@H](C)O3)cc1	0	nt	17*	-1	8	-1
Cc1ccc(C(=O)Nc2ccc(N3CCCC3)cc2)c(C)c1	3	nt	-2	nt	-1	-36*
Cn1nc(C(=O)NCC2COc3ccccc3O2)c2ccccc2c1=O (stereo not given)	2	0	-1	0	8	nt
CN(C)S(=O)(=O)c1ccc2nnn(O)c2c1	1	nt	-1	43*	2	nt
CCOc1ccc(N2C(=O)C3C(c4ccc(O)cc4)NC(CCSC)(C(=O)OC)C3C2=O)cc1 (stereo not given)	9	nt	-5	44*	6	-2
COc1ccc(S(=O)(=O)Nc2ccc3c(c2)C(=O)N([C@H](C)CO)C[C@@H](C)[C@H](CN(C)S(=O)(=O)c2ccc(C)cc2)OCCCC[C@H](C)O3)cc1	nt	nt	11	0	-5	-3
CC(=O)c1ccc(NC(=S)NN2C(C)CCCC2C)cc1 (stereo not given)	nt	nt	2	43*	-5	6
COc1ccc(NS(=O)(=O)c2ccc(NC(=O)c3ccccc3)cc2)nn1	nt	-2	5	0	-2	-11
COc1cc(CNCCN2CCOCC2)ccc1OCC(=O)NC(C)(C)C	0	-2	0	43*	-9	nt
COC(=O)c1ccc2nc(-c3ccccc3)c(Cc3ccsc3)n2c1	0	-7	-3	0	-2	-18
C[C@H](CO)N1C[C@H](C)[C@H](CN(C)Cc2ccccc2)Oc2ccc(NC(=O)Cc3cn(C)c4ccccc34)cc2CC1=O	0	21	3	0	nt	5
CCOc1cc(/C=N/NC(=O)CNc2cccc(C)c2)ccc1OC(=O)c1ccccc1	nt	7	2	nt	nt	-1
CC(C)CNC(=O)CN1C(=O)NC(Cc2c[nH]c3ccccc23)C1=O (stereo not given)	nt	nt	-5	43*	0	10
Cc1ccc(S(=O)(=O)N2CC[C@@H]3[C@H]2c2cc(C#Cc4cccc(F)c4)ccc2N[C@@H]3CO)cc1	-1	49	5	0	-21	0
COC(=O)C(NC(=O)c1ccccc1)(Nc1nc(C)cs1)C(F)(F)F (stereo not given)	nt	37	-4	0	nt	-42*
CN1C(=O)C(CC(=O)NCCc2ccccc2)N(NC(=O)c2cccc(F)c2)C1=S (stereo not given)	?	-1	-5	0	1	-16*
C[C@H]1CN([C@@H](C)CO)C(=O)Cc2cc(NC(=O)Nc3cccc4ccccc34)ccc2O[C@H]1CN(C)Cc1ccc(Oc2ccccc2)cc1	nt	22	-5	0	nt	4
SMILES	E-sel inducer	C2C12 statin	SIRT5 inh	FGF22 binding	FN deposition inh	rRNA inh HTS
O=C(Nc1ncc(S(=O)(=O)c2ccc([N+](=O)[O-])cc2)s1)c1ccccc1F	nt	-15	22*	0	-2	17
CC[C@H](C)[C@H](NC(N)=O)C(=O)Nc1ccc(NC(C)=O)cc1	nt	15	3	0	-12	29
C[C@H](CO)N1C[C@H](C)[C@H](CN(C)CC2CCCCC2)Oc2ccc(NS(=O)(=O)c3ccc(Cl)cc3)cc2CC1=O	-15	-37	29*	nt	nt	-51
Nc1nc(SCn2nnc3ccccc3c2=O)n[nH]1	1	nt	0	43*	4	7
O=S1(=O)CC(c2ccccc2)=NN=C(c2ccccc2)C1	0	nt	nt	44*	-6	8
CC1=Nn2c(nnc2-c2n[nH]c3c2CCC3)SC1	nt	-15	nt	nt	nt	nt
CN=c1scc(-c2ccc([N+](=O)[O-])cc2)n1/N=C/c1ccco1	0	-5	0	0	3	-18
COc1cccc(CN2CC(C(=O)N(C)CC3CCOCC3)CCC2=O)c1 (stereo not given)	-4	4	19*	0	-5	14
OCC1CCCN(C(=S)Nc2ccc(Nc3ccccc3)cc2)C1 (stereo not given)	nt	2	1	-1	5	-27*
COc1ccc(S(=O)(=O)Nc2ccc3c(c2)CC(=O)N([C@H](C)CO)C[C@@H](C)[C@H](CN(C)C(=O)NC2CCCCC2)O3)cc1	48*	-18	2	0	nt	8
Cc1nn(-c2ccccc2)c2[nH]c(=O)cc(C(F)(F)F)c12	nt	-8	76*	42	2	-25
C[C@@H]1CN([C@@H](C)CO)C(=O)c2cc(NC(=O)CCC(F)(F)F)ccc2O[C@@H](C)CCCCO[C@H]1CN(C)Cc1ccc(Cl)c(Cl)c1	0	nt	10	-1	nt	0
CCCn1cc(S(=O)(=O)c2ccc(OC)cc2)c(=O)c2cc(OCC)ccc21	nt	10	1	0	-1	-1
CSc1c(-c2ccccn2)c(N)nn1C(=O)C1CCC1	nt	-9	-4	0	6	nt
Cc1ccc(NC(=O)CN(C)CC(=O)Nc2ccc(N3CCOCC3)cc2)c(C)c1	nt	nt	nt	nt	-8	nt
O=C(Cc1ccc(Cl)cc1)NCCc1ccc(F)cc1	0	nt	5	0	1	-24*
CCN(CC)C(=O)C(=O)c1cn(CC(=O)NCC2CCCO2)c2ccccc12 (stereo not given)	nt	nt	1	44*	-3	18
Cc1ccccc1-c1cnc2c(c1)C(=O)N([C@@H](C)CO)C[C@H](C)[C@H](CN(C)CC1CCCCC1)O2	0	-61	-7	0	nt	0
CCOC(=O)C1CCN(C(=O)Cn2cc(C(=O)OC)c3ccccc32)CC1	2	5	18*	0	-6	7
